Assay results as given in ChEMBL document CHEMBL1124568, “2,4-Diamino-5-benzylpyrimidines as antibacterial agents. 13. Some alkenyl derivatives with high in vitro activity against anaerobic organisms” (J Med Chem, 1989).
Converted amounts (≈) assume the structure as drawn.

What was measured:
Dihydrofolate reductase [1] = biological target: T1, Dihydrofolate reductase (Rattus norvegicus, UniProt Q920D2); experiment: In vitro inhibition of rat liver dihydrofolate reductase.; conditions: read-out: I50
T1 sequence (Q920D2 whole entry): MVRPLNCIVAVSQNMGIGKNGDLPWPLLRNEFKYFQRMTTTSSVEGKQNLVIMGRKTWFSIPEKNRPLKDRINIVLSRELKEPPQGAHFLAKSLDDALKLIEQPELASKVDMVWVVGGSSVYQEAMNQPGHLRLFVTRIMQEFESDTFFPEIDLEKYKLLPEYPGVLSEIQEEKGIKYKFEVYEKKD

Salmonella = experiment: Ratio of antibacterial (Salmonella typhi CN512) activities of compound and trimethoprim; assay type: functional, salmonella typhosa
Proteus vulgaris [2] = experiment: Ratio of antibacterial (Proteus vulgaris CN329) activities of compound and trimethoprim; assay type: functional
Method in brief: (§1)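 Each MIC is divided by the MIC of trimethoprim run alongside. Serial dilutions were normally 0.1, 0.3, 1, 3, 10, etc., and occasionally 1, 5 and 10. For E. coli the value is the average over six strains.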

Streptococcus pyogenes [3] = experiment: Ratio of antibacterial (Streptococcus pyogenes CN10) activities of compound and trimethoprim
Escherichia coli [4] = experiment: Ratio of antibacterial (Escherichia coli CN314) activities of compound and trimethoprim; assay type: functional
Shigella dysenteriae = experiment: Ratio of antibacterial (Shigella dysentariae CN513) activities of compound and trimethoprim; assay type: functional
Klebsiella aerogenes [5] = experiment: Ratio of antibacterial (Enterobacter aerogenes, 2201/86) activities of compound and trimethoprim; assay type: functional; method in brief: as §1
Klebsiella pneumoniae [6] = experiment: Ratio of antibacterial (Klebsiella pneumoniae CN3632) activities of compound and trimethoprim; assay type: functional; method in brief: as §1
Dihydrofolate reductase [7] = biological target: T2, Dihydrofolate reductase (Escherichia coli, UniProt P0ABQ4); experiment: In vitro inhibition of dihydrofolate reductase of Escherichia coli; conditions: read-out: I50
T2 sequence (P0ABQ4 whole entry): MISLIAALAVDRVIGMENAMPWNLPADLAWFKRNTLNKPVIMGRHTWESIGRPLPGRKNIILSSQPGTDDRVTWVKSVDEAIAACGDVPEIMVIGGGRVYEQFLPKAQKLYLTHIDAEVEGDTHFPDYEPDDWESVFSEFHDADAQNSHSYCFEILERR
Method in brief: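 The E. coli DHFR assay contained 1 nM enzyme, with the lower limit for I50 arbitrarily set at 2 nM. I50 was estimated from plots of % inhibition of steady-state velocity vs log inhibitor concentration.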

Staphylococcus aureus [8] = experiment: Ratio of antibacterial (Staphylococcus aureus CN491) activities of compound and trimethoprim; assay type: functional; method in brief: as §1
Proteus vulgaris [9] = experiment: Antibacterial (Proteus vulgaris CN329) activity compared to trimethoprim.; assay type: functional; method in brief: as §1
Klebsiella aerogenes [10] = experiment: Antibacterial (Enterobacter aerogenes 2201/86) activity compared to trimethoprim.; assay type: functional; method in brief: as §1
[11] = test system: Mycolicibacterium smegmatis; experiment: Antibacterial (Mycobacterium smegmatis S3254) activity compared to trimethoprim.; assay type: functional; method in brief: as §1
Clostridioides difficile = experiment: Ratio of antibacterial (Clostridium difficile) activities compared to that of trimethoprim and metronidazole; assay type: functional
Serratia marcescens = experiment: Antibacterial (Serratia marcescens CN2398) activity compared to trimethoprim.; assay type: functional; method in brief: as §1
Shigella flexneri = experiment: Antibacterial (Shigella flexneri CN6007) activity compared to trimethoprim.; assay type: functional; method in brief: as §1
Escherichia coli [12] = experiment: Antibacterial (Escherichia coli) activity compared to trimethoprim.; assay type: functional; method in brief: as §1
Klebsiella pneumoniae [13] = experiment: Antibacterial (Klebsiella pneumoniae CN3632) activity compared to trimethoprim.; assay type: functional; method in brief: as §1
Streptococcus pyogenes [14] = experiment: Antibacterial ([…] CN10) activity compared to trimethoprim.; assay type: functional; method in brief: as §1
Staphylococcus aureus [15] = experiment: Antibacterial (Staphylococcus aureus CN491) activity compared to trimethoprim.; assay type: functional; method in brief: as §1
Clostridium perfringens = experiment: Ratio of antibacterial (Clostridium perfringens) activities compared to that of trimethoprim and metronidazole; assay type: functional
Fusobacterium nucleatum = experiment: Ratio of antibacterial (Fusobacterium nucleatum) activities compared to that of trimethoprim and metronidazole; assay type: functional
[16] = Antibacterial (Salmonella typhi CN512) activity compared to trimethoprim.; assay type: functional, salmonella typhosa
Pasteurella multocida = experiment: Antibacterial (Pasteurella multocides ATCC 6587) activity compared to trimethoprim.; assay type: functional; method in brief: as §1
[17] = test system: Bacteroides thetaiotaomicron; experiment: Ratio of antibacterial (Bacteroides thetaiotaomicron) activities compared to that of trimethoprim and metronidazole; assay type: functional
Phocaeicola vulgatus = experiment: Ratio of antibacterial (Bacteroides vulgatus) activities compared to that of trimethoprim and metronidazole; assay type: functional
[18] = Half-life in dogs Plasma; assay type: ADME, organism-based, Canis lupus familiaris; conditions: dog
Method in brief: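 Two fasted (18 h) male beagles received 5 mg/kg […] (free base), co-dosed with 5 mg/kg trimethoprim in propylene glycol. Jugular plasma was sampled from 0.17 to 24 h. Drug was extracted, separated by TLC and read by fluorescence densitometry. t1/2 came from least-squares linear regression of the postabsorption segment of the plasma curve.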

Row | SMILES | IC50 (Dihydrofolate reductase [1]) [µM] | MIC (Proteus vulgaris [9]) [µg/mL] | MIC (Klebsiella aerogenes [10]) [µg/mL] | MIC [11] [µg/mL] | MIC (Clostridioides difficile) [µg/mL] | MIC (Serratia marcescens) [µg/mL] | MIC (Shigella flexneri) [µg/mL] | MIC (Escherichia coli [12]) [µg/mL] | MIC (Klebsiella pneumoniae [13]) [µg/mL] | MIC (Streptococcus pyogenes [14]) [µg/mL] | MIC (Staphylococcus aureus [15]) [µg/mL] | MIC (Clostridium perfringens) [µg/mL] | MIC (Fusobacterium nucleatum) [µg/mL] | MIC [16] [µg/mL] | MIC (Pasteurella multocida) [µg/mL] | MIC [17] [µg/mL] | MIC (Phocaeicola vulgatus) [µg/mL] | other results
1 | CCOc1cc(Cc2cnc(N)nc2N)cc2c1OCO2 | 37 | – | – | – | – | – | – | – | – | – | – | – | – | – | – | – | – | MIC (Salmonella): 30 µg/mL; MIC (Proteus vulgaris [2]): 10 µg/mL; MIC (Streptococcus pyogenes [3]): 1 µg/mL; MIC (Escherichia coli [4]): 30 µg/mL; MIC (Shigella dysenteriae): 10 µg/mL; MIC (Klebsiella aerogenes [5]): 10 µg/mL; MIC (Klebsiella pneumoniae [6]): 30 µg/mL; IC50 (Dihydrofolate reductase [7]): 0.041 µM; MIC (Staphylococcus aureus [8]): 10 µg/mL
2 | C=CCOc1ccc(Cc2cnc(N)nc2N)cc1OC | 49 | 3 (≈ 10.5 µM) | 10 (≈ 34.9 µM) | 3 (≈ 10.5 µM) | > 25 | 10 (≈ 34.9 µM) | 10 (≈ 34.9 µM) | 7.6 (≈ 26.5 µM) | 10 (≈ 34.9 µM) | 3 (≈ 10.5 µM) | 10 (≈ 34.9 µM) | > 25 | 0.8 | 10 (≈ 34.9 µM) | 10 (≈ 34.9 µM) | – | – | –
3 | CCCc1cc(Cc2cnc(N)nc2N)cc(OC)c1OC | 37 | 10 (≈ 33.1 µM) | 10 (≈ 33.1 µM) | 3 (≈ 9.92 µM) | > 25 | 3 (≈ 9.92 µM) | 10 (≈ 33.1 µM) | 6 (≈ 19.8 µM) | 10 (≈ 33.1 µM) | 0.1 (≈ 0.331 µM) | 0.1 (≈ 0.331 µM) | > 25 | 0.4 | 3 (≈ 9.92 µM) | 10 (≈ 33.1 µM) | 1.6 | 1.6 | –
4 | C=CCOc1ccc(Cc2cnc(N)nc2N)cc1 | 320 | > 100 | 10 (≈ 39 µM) | 50 (≈ 195 µM) | – | > 20 | 100 (≈ 390 µM) | 72 (≈ 281 µM) | 100 (≈ 390 µM) | 10 (≈ 39 µM) | 100 (≈ 390 µM) | – | – | 100 (≈ 390 µM) | 100 (≈ 390 µM) | – | – | –
5 | C=CCc1cc(Cc2cnc(N)nc2N)cc(CCC)c1O | 2 | 30 (≈ 101 µM) | 30 (≈ 101 µM) | 10 (≈ 33.5 µM) | > 25 | 3 (≈ 10.1 µM) | 30 (≈ 101 µM) | 5 (≈ 16.8 µM) | 30 (≈ 101 µM) | 1 (≈ 3.35 µM) | 3 (≈ 10.1 µM) | > 25 | 0.4 | 100 (≈ 335 µM) | 30 (≈ 101 µM) | 0.8 | 0.8 | –
6 | C=CCc1cc(Cc2cnc(N)nc2N)cc(OC)c1O | 14.7 | 3 (≈ 10.5 µM) | 1 (≈ 3.49 µM) | 3 (≈ 10.5 µM) | > 25 | 3 (≈ 10.5 µM) | 1 (≈ 3.49 µM) | 1 (≈ 3.49 µM) | 0.3 (≈ 1.05 µM) | 1 (≈ 3.49 µM) | 0.3 (≈ 1.05 µM) | > 25 | 0.2 | 3 (≈ 10.5 µM) | 1 (≈ 3.49 µM) | 1.6 | 1.6 | half-life [18]: 42 min
7 | C=CCc1cc(Cc2cnc(N)nc2N)cc(CC=C)c1O | 9.6 | 50 (≈ 169 µM) | 20 (≈ 67.5 µM) | 5 (≈ 16.9 µM) | > 25 | > 10 | 50 (≈ 169 µM) | 21 (≈ 70.9 µM) | 20 (≈ 67.5 µM) | 1 (≈ 3.37 µM) | 1 (≈ 3.37 µM) | > 25 | 0.8 | 10 (≈ 33.7 µM) | 100 (≈ 337 µM) | 0.4 | 0.8 | –
8 | C/C=C/c1cc(Cc2cnc(N)nc2N)cc(/C=C/C)c1OC | 27 | > 50 | 100 (≈ 322 µM) | 2 (≈ 6.44 µM) | 25 | > 5 | 100 (≈ 322 µM) | 72 (≈ 232 µM) | 100 (≈ 322 µM) | 0.1 (≈ 0.322 µM) | 1 (≈ 3.22 µM) | 25 | 1.6 | 100 (≈ 322 µM) | 100 (≈ 322 µM) | 0.4 | 0.8 | –
9 | C=CCc1cc(Cc2cnc(N)nc2N)cc(OC)c1OC | 50 | 10 (≈ 33.3 µM) | 10 (≈ 33.3 µM) | 3 (≈ 9.99 µM) | > 25 | 3 (≈ 9.99 µM) | 10 (≈ 33.3 µM) | 6 (≈ 20 µM) | 10 (≈ 33.3 µM) | 0.3 (≈ 0.999 µM) | 0.1 (≈ 0.333 µM) | > 25 | 0.4 | 3 (≈ 9.99 µM) | 10 (≈ 33.3 µM) | 1.6 | 1.6 | half-life [18]: 50.4 min
